In the library only some 1.5% were active in any assay of this set; here they are far more common.
Mot1-301 SUMO = SUMOylation pathway inhibition by Mot1-301 growth rescue; S. cerevisiae Mot1-301 growth rescue, ATP luminescence, 38.5C; percent above DMSO median, 100 means doubled; 1% of 320,000 active; growth rescue, % at 18.8 µM;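 active means every valid replicate shows activation above 250% relative to neutral control wells; inactive means the rest, any valid replicate at or below 250%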;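 further: OY570 slx delta 5 strain wells were the positive control but not used for scaling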
Cneo AK release = causes C. neoformans cell lysis; 0.2% of 360,000 active; AID 651654; lysis activity, % at 15 µM; adenylate kinase release luminescence, 4 h; normalised: neutral wells 0, clomiphene wells 100;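 active means mean lysis activity across replicates of at least 80%, whatever share of replicates individually reach that level; inactive means mean lysis activity below 80%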
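Assay system: log-phase C. neoformans yeast / Quantity: yeast cell density of 5 × 10^6 cells/mL / Medium: fresh YPD growth medium / Compound: single dose / Timing: static 4 h at 37 °C with compound, 1 h detection / Measured by: adenylate kinase release luminescence / Read-out: lysis from increased AK signal / Benchmarks: Clomiphene as positive lysis control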
C2C12 statin = suppression of simvastatin myotoxicity; rescue of ATP level, % at 7.49 µM; C2C12 myotubes + simvastatin, ATP luminescence, 48 h; scaled: DMSO 0, geranylgeraniol control 100; 0.78% of 330,000 active;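 active means mean ATP rescue above about 67%, or every replicate alone reaching that limit, limit read from the data, passing the limit was not always enough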;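 further: myotubes were challenged with 10 µM simvastatin during compound exposure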
The depositor's hits bear a star; nt = not tested or not shown.

SMILES	Mot1-301 SUMO	Cneo AK release	C2C12 statin
CSCC[C@H](NC(=O)[C@H](Cc1ccccc1)n1c(=O)[nH]c2ccccc2c1=O)C(=O)N1CCC[C@@H]1C(=O)O	734.7*	0.7	2.7
C[C@H]1CN([C@@H](C)CO)C(=O)Cc2cc(NC(=O)CCCCCC(=O)Nc3ccccc3N)ccc2O[C@H]1CN(C)Cc1ccc2c(c1)OCO2	nt	93.5*	47.2
O=C(N/N=C/c1coc2ccccc2c1=O)c1ccccc1	1.8	-3.6	2.4
COc1ccc(Cc2nnc(Nc3ccccc3)s2)cc1Br	12.1	-0.1	76.9*
O=C(c1ccc(Br)cc1)N1CCCC1	138.8	0.1	94.3*
Cc1ccc2nc(-c3ccccc3Cl)cc(C(=O)Nc3cc(C)on3)c2c1	2.6	0.2	109.5*
Cc1ccc(S(=O)(=O)Nc2ccc3c(c2)C(=O)N([C@H](C)CO)C[C@@H](C)[C@H](CN(C)C(=O)c2ccccc2)OCCCC[C@@H](C)O3)cc1	nt	0.6	nt
Cn1nc(C(C)(C)C)c([N+](=O)[O-])c1C(=O)N1CCCCCC1	444.1*	0.2	47.9
CNC(=O)C1=C(C)NC(=S)NC1c1cccs1 (centres undefined)	-5.0	0.8	-13.7
C[C@@H]1CN([C@@H](C)CO)C(=O)Cc2cc(NC(=O)c3ccncc3)ccc2O[C@@H]1CN(C)C(=O)Nc1ccccc1	nt	nt	-2.9
CN1CCN(C(=O)C[C@H]2C[C@@H]3c4cc(NC(=O)CC5CC5)ccc4O[C@@H]3[C@@H](CO)O2)CC1	nt	-2.5	1.2
Cn1cnc2nc[nH]c2c1=S	nt	-2.0	74.8*
CCCSc1nnc(CSc2nc3ccccc3s2)n1-c1ccccc1	2.7	10.9	-25.5
CCS(=O)(=O)N1CCCCN2[C@H](CO)[C@H](c3ccc(-c4ccc(C#N)cc4)cc3)[C@H]2C1	nt	0.1	-2.7
C[C@@H]1CCCCO[C@H](CN(C)S(=O)(=O)c2cccs2)[C@@H](C)CN([C@@H](C)CO)C(=O)c2cc(NC(=O)Nc3ccc(F)cc3)ccc2O1	nt	4.9	-71.0
COc1cc(C(=O)Oc2cccc(C)c2)cc(OC)c1OC	55.5	2.1	116.6*
O=C(NCC[C@H]1CC[C@H](NS(=O)(=O)c2ccc(F)cc2)[C@@H](CO)O1)Nc1ccc(F)cc1	nt	-4.5	-0.5
CCOC(=O)c1cnc(SC)nc1Oc1cccc(NS(=O)(=O)c2ccc(C)cc2)c1	2.2	-3.2	90.3*
Cc1noc(C)c1S(=O)(=O)N(C)C[C@@H]1OCCCC[C@@H](C)Oc2ccc(NC(=O)Nc3ccccc3)cc2C(=O)N([C@@H](C)CO)C[C@H]1C	nt	-1.1	nt
CN1C(=O)c2cc(NC(=O)Nc3cccc(Cl)c3)ccc2OC[C@H]2O[C@@H](CC(=O)O)CC[C@@H]21	nt	-8.9	2.5
CCC(=O)N(C)C[C@@H]1Oc2cc(C#CC(C)(C)O)ccc2S(=O)(=O)N([C@@H](C)CO)C[C@H]1C	nt	93.3*	-20.2
COCCNC(=O)c1cc2c(s1)-c1ccc(Cl)cc1SC2	-13.0	0.0	-11.3
Cc1ccc(NS(=O)(=O)c2ccc(NS(=O)(=O)c3cccs3)cc2)cc1	302.5*	-1.3	-4.6
COCC#Cc1ccc2c(c1)O[C@@H](CN(C)C(=O)C1CC1)[C@H](C)CN([C@@H](C)CO)S2(=O)=O	nt	0.3	-11.6
CCC(=O)Nc1cccc(-c2nc3ccc(C)cc3o2)c1	-11.9	-1.0	-8.0
SMILES	Mot1-301 SUMO	Cneo AK release	C2C12 statin
Cc1ccc2nc(SCC(=O)N(CC(C)C)c3c(N)n(CC(C)C)c(=O)[nH]c3=O)[nH]c2c1	3.0	4.5	101.3*
COCC#Cc1cnc2c(c1)C(=O)N([C@H](C)CO)C[C@H](C)[C@@H](CN(C)C(=O)Cc1cccnc1)O2	nt	-0.6	nt
CC(=O)N(C)C[C@H]1Oc2ncc(C#Cc3ccc(F)cc3)cc2C(=O)N([C@H](C)CO)C[C@H]1C	nt	3.0	0.0
Cc1ccc(N2/C(=N/c3nc(C)cc(C)n3)NC(=O)CC2C(=O)O)cc1 (centres undefined)	-4.8	5.1	1.0
C[C@@H]1CN([C@@H](C)CO)C(=O)c2cc(C#Cc3cccc(F)c3)cnc2O[C@H]1CN(C)Cc1ccccn1	nt	1.3	25.4
COc1cccc(C(=O)Nc2ccc3c(c2)C(=O)N(C)[C@@H]2CC[C@H](CC(=O)NCC(F)(F)F)O[C@@H]2CO3)c1	nt	-2.1	1.7
C[C@@H]1CN([C@H](C)CO)C(=O)Cc2cc(NC(=O)c3ccncc3)ccc2O[C@@H]1CN(C)Cc1ccc(Cl)c(Cl)c1	nt	-2.0	69.5*
Oc1c(Cl)cc(Cl)cc1/C=N/c1nccs1	107.2	4.6	15.4
C[C@@H](NC(=O)C[C@@H]1C=C[C@H](NC(=O)Cc2ccccn2)[C@@H](CO)O1)c1ccccc1	nt	-0.5	-3.8
Cn1c(N)c(C(=O)COC(=O)C2(c3cccc(F)c3)CCCC2)c(=O)n(C)c1=O	1.2	2.9	107.8*
C[C@@H]1CCCCO[C@H](CN(C)C(=O)CCC(F)(F)F)[C@H](C)CN([C@H](C)CO)C(=O)c2cc(NS(=O)(=O)c3ccc(F)cc3)ccc2O1	nt	2.5	nt
Cc1noc(C)c1NC(=O)Nc1ccc2c(c1)CC(=O)N([C@@H](C)CO)C[C@H](C)[C@@H](CN(C)Cc1ccccc1)O2	nt	-3.2	-19.0
C[C@H](CO)N1C[C@H](C)[C@H](CN(C)C(=O)CN2CCOCC2)Oc2ncc(-c3cncnc3)cc2C1=O	nt	nt	11.1
Cc1noc(C)c1NC(=O)Nc1ccc2c(c1)CC(=O)N([C@@H](C)CO)C[C@H](C)[C@@H](CN(C)S(=O)(=O)c1cn(C)cn1)O2	nt	-2.0	1.7
CCC(C(=O)Nc1ccccc1-c1ccccc1)c1ccccc1 (centres undefined)	0.9	-1.7	113.0*
O=C(N[C@H]1CC[C@H](CCn2cc(C3(O)CCCC3)nn2)O[C@@H]1CO)C1CCOCC1	nt	-0.2	20.4
Cc1ccc(S(=O)(=O)N(C)c2ccc(C(=O)N3CCCCC3)cc2)cc1	-1.8	2.2	-7.5
COCc1[nH]nc2c1C(c1sccc1C)C(C#N)=C(N)O2 (centres undefined)	187.4	-0.6	93.8*
O=C(NCCCc1ccncc1)C1CCC(=O)N(Cc2ccc(Cl)cc2)C1 (centres undefined)	-3.2	0.1	8.6
C[C@@H]1CN([C@H](C)CO)C(=O)c2cc(NC(=O)Cc3cn(C)c4ccccc34)ccc2O[C@H]1CN(C)Cc1ccc(-c2ccccc2)cc1	nt	nt	68.4*
Cc1ccccc1C(=O)Nc1nnc(-c2ccc(C(C)(C)C)cc2)s1	8.2	-3.4	nt
COc1ccc(/C(O)=C2/C(=O)C(=O)N(CCN3CCOCC3)C2c2ccccn2)cc1OC (centres undefined)	-14.4	0.1	-9.7
COc1ccc(C(=O)CC(=O)C(=O)Nc2cccc(C(C)=O)c2)cc1	-14.6	-0.1	-8.0
O=c1c2ccccc2ncn1-c1cccc(Cl)c1	6.2	-1.0	-0.1
O=c1cc(N2CCOCC2)[nH]c(=O)n1C1CCCCC1	-8.9	3.2	121.8*
COc1cccc(-c2nnc(SCC(=O)N3CCCc4ccccc43)o2)c1	135.0	2.0	98.5*
CSc1cccc(NC(=S)N(CCN(C)C)C(C)c2ccccn2)c1 (centres undefined)	102.7	0.7	-8.0
